The target of series [1] is T1, MAP kinase-interacting serine/threonine-protein kinase 2 (Homo sapiens, UniProt Q9HBH9). The series can be described thus: Inhibition of MNK2 (unknown origin) at 10 uM using S3 as substrate measured after 60 mins by HTRF assay relative to control. The method, boiled down:
(§1)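 HTRF Ser/Thr KinEASE format. Mnk1 or Mnk2 enzyme (0.99 ng) incubated with compound for 60 min at room temperature with 1 μM substrate S3, 392 μM ATP, 10 mM MgCl₂ and 1 mM DTT in KinEASE enzymatic buffer. Stopped with SA-XL665 and STK antibody detection reagents; 615/665 nm signal ratio read. Single-concentration values are duplicate means; IC50 taken from inhibition curves.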
A general note: TR-FRET usually uses a lanthanide donor and a delayed reading to cut background.
Target sequence in this assay (Q9HBH9 whole entry, looked up): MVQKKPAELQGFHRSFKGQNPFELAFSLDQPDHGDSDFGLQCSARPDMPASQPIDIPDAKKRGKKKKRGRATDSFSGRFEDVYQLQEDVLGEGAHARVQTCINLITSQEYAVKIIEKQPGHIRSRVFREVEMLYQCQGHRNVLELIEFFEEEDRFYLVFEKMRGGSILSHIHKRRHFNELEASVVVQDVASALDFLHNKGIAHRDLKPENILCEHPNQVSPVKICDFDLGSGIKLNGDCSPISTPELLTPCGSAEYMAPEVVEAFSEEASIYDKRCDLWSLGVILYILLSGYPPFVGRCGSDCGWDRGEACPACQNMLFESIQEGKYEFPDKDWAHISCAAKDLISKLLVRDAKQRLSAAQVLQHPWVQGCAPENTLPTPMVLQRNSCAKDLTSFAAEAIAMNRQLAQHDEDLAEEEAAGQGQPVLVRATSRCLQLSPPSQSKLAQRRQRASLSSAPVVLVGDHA

Series [2] concerns the target T1, MAP kinase-interacting serine/threonine-protein kinase 2. The series can be described thus: Inhibition of MNK2 (unknown origin) at 1 uM using S3 as substrate measured after 60 mins by HTRF assay relative to control. The method, boiled down: as §1
Target sequence in this assay (Q9HBH9 whole entry, looked up): as above
The target in series [3] is MAP kinase-interacting serine/threonine-protein kinase 1 (Homo sapiens) (UniProt Q9BUB5). Put plainly: Inhibition of MNK1 (unknown origin) at 0.1 uM using S3 as substrate measured after 60 mins by HTRF assay relative to control. The method, boiled down: as §1
Series [4] addresses T1, MAP kinase-interacting serine/threonine-protein kinase 2. Put plainly: Inhibition of MNK2 (unknown origin) using S3 as substrate measured after 60 mins by HTRF assay.
Target sequence in this assay (Q9HBH9 whole entry): as the sequence (Q9HBH9 whole entry, looked up) above
For series [5], the target named is MAP kinase-interacting serine/threonine-protein kinase 1 (Homo sapiens) (UniProt Q9BUB5). Put plainly: Inhibition of MNK1 (unknown origin) at 10 uM using S3 as substrate measured after 60 mins by HTRF assay relative to control. The method, boiled down:
as §1

Series [6] shares this target. Put plainly: Inhibition of MNK1 (unknown origin) at 1 uM using S3 as substrate measured after 60 mins by HTRF assay relative to control. The method, boiled down: as §1
In series [7] the test system is THP-1. The series can be described thus: Antiproliferative activity against human THP1 cells after 96 hrs by MTT assay. Format: functional, cell-based. The conditions noted are these: THP-1, 96 h. The method, boiled down:
(§2)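 Cells seeded at 2,000 per well and grown 24 h at 37 °C in 5% CO₂. Compound added over a concentration range in triplicate wells, then incubated 96 h. MTT (2 mg/mL) added for 4 h, formazan taken up in DMSO, absorbance read at 570 nm. Inhibition calculated against untreated control. IC50 is the concentration giving half inhibition; mean of three independent experiments.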
In general terms: Formazan colour is commonly taken as a measure of viable cells.

The subject of series [8] is MOLM-13. The series can be described thus: Antiproliferative activity against human MOLM13 cells after 96 hrs by MTT assay. Format: functional, cell-based. The conditions noted are these: MOLM-13, 96 h. The method, boiled down: as §2
Series [9] relates to HCT-116. The series can be described thus: Antiproliferative activity against human HCT116 cells after 96 hrs by MTT assay. The class given is functional, cell-based. The conditions noted are these: HCT-116, 96 h. The method, boiled down:
as §2

The target in series [10] is MAP kinase-interacting serine/threonine-protein kinase 1/2 (Homo sapiens) (UniProt Q9HBH9+Q9BUB5). Put plainly: Inhibition of MNK1/MNK2 in human HCT116 cells assessed as reduction in eIF4E phosphorylation at Ser209 residue after 24 hrs by Western blot analysis. The class given is cell-based. The method, boiled down: (§3)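 HCT-116 cells exposed to compound at several concentrations in 0.5% DMSO, or DMSO alone, for 24 h. Cells were rinsed in ice-cold PBS and lysed in RIPA buffer (pH 8.0), 50 µg protein loaded. Run on 8% or 12% SDS-PAGE, transferred to nitrocellulose and checked for loading by Ponceau S. Blocked in 5% milk, probed overnight at 4°C for eIF4E, p-eIF4E and GAPDH, detected by ECL.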
In general terms: In western blotting, separated proteins are transferred to a membrane and probed.

Series [11] has as its system HCT-116. The series can be described thus: Effect on eIF4E levels in human HCT116 cells at 1 to 4 times IC50 after 24 hrs by Western blot analysis. Format: ADME, cell-based. The conditions noted are these: hct-116, 24 h. The method, boiled down:
as §3

Broadly, the inhibition is the percentage by which the read-out fell short of the control. The term IC50 denotes the point on the concentration scale where inhibition reaches its midpoint. Lower therefore signals greater potency.

MAP kinase-interacting serine/threonine-protein kinase 1 (Homo sapiens), sequence (Q9BUB5 whole entry, looked up): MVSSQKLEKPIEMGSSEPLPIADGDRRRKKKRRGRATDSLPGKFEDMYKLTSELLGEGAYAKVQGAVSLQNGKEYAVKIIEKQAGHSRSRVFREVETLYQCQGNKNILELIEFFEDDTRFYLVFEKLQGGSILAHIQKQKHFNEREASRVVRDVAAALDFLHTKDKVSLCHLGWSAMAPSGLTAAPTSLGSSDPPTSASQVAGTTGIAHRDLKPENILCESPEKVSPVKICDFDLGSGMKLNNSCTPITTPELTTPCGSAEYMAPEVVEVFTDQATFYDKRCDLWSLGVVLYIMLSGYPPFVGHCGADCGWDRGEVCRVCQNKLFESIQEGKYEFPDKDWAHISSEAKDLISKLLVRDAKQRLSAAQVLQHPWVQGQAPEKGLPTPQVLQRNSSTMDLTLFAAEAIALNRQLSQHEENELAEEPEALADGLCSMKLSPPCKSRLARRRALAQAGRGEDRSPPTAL

As to `COc1cc(O)c(C(N)=O)c2oc(C(=O)N(C)Cc3ccccc3)c(C)c12`, the inhibition in [1] and in series [2] was 0% each time.

In the case of `COc1cc(O)c(C(N)=O)c2oc(C(=O)NC3CCN(Cc4cc(Cl)ncn4)CC3)c(C)c12`, the inhibition in series [1] was determined as 11%; in series [2], 0%.

In the case of `CNC(=O)c1oc2c(C(N)=O)c(O)cc(OC)c2c1C`, the inhibition came out at 11% in [3]; 73% in series [1]; 39% in series [5]; 26% in series [6]; 66% in series [2]. In addition, the half-inhibitory concentration (IC50) in series [4] was 1.45 µM; in series [7] it was greater than 50 µM.

Take `CCN1CCN(C(=O)c2oc3c(C(N)=O)c(O)cc(OC)c3c2C)CC1`: the inhibition in series [3] was 3%; in series [1], 79%; in series [5] it was 30%; in series [6] it was 7%; in [2], 36%. The IC50 in series [4] stood at 1.16 µM; in series [7] it was 18.8 µM; in series [8] it was 13.5 µM; in series [9], 15.7 µM.

With `COc1cc(O)c(C(N)=O)c2oc(C(=O)NC3CCN(Cc4cccc(C(F)(F)F)c4)CC3)c(C)c12`, the inhibition in series [3] is 20%; in series [10], “Dose-dependent effect”; in [1] it was 90%; in [5], 59%; in series [6], 41%; in [2] it was 85%. Also, the 50% inhibitory concentration (IC50) in [4] was found to be 0.273 µM; in series [7] it was 6.3 µM; in series [8] it was 3.15 µM; in [9], 2.77 µM. Moreover, the Activity result in [11] is on record as “Non-Toxic”.

Consider `COc1cc(O)c(C(N)=O)c2oc(C(=O)NC3CCN(Cc4ccc(F)cc4)CC3)c(C)c12`, for which the figures for the inhibition in series [1] and in [2] were 15% and 8%, respectively.

Consider `CCOC(=O)c1oc2c(C(N)=O)c(O)cc(OC)c2c1C`, for which the values for the inhibition in series [1] and in [2] were 41% and 21%, respectively.

As to `COc1cc(OC)c2c(C)c(C(=O)NC3CCN(Cc4cccc(C(F)(F)F)c4)CC3)oc2c1`, the values for the inhibition in series [1] and in series [2] were 35% and 6%, respectively.

In the case of `Cc1c(C(=O)NC2CCN(Cc3cccc(C(F)(F)F)c3)CC2)oc2c(C(N)=O)c(O)cc(O)c12`, the inhibition in series [1] was 34%; in [2], 1%.

On to `COc1cc(O)c(C(N)=O)c2oc(C(=O)N3CCOCC3)c(C)c12`, for which the inhibition in series [1] was 24%; in series [2], 12%.

For `COc1cc(O)c(C(N)=O)c2oc(C(=O)NC3CCN(Cc4ccc(C(F)(F)F)cc4)CC3)c(C)c12`, the results for the inhibition in [1] and in [2] were 43% and 24%, respectively.

In the case of `COc1cc(O)c(C(N)=O)c2oc(C(=O)N3CCCCC3)c(C)c12`, the inhibition is 23% in series [1] and 19% in [2].

`COc1cc(O)c(C(N)=O)c2oc(C(=O)N(C)C)c(C)c12`: the inhibition in [1] was determined as 45%; in [2], 24%.

On to `COc1cc(O)c(C(N)=O)c2oc(C(=O)NCC3CCN(Cc4cccc(C(F)(F)F)c4)CC3)c(C)c12`, for which the values for the inhibition in series [1] and in series [2] were 49% and 23%, respectively.

For `COc1cc(O)c(C(N)=O)c2oc(C(=O)NCC3CCN(C(=O)c4ccc(F)cc4)CC3)c(C)c12`, the inhibition amounted to 23% in series [1] and 16% in [2].

As to `COc1cc(O)c(C(N)=O)c2oc(C(=O)Nc3ccc(C)c(C(F)(F)F)c3)c(C)c12`, the inhibition in [3] was found to be 12%; in [1], 57%; in series [5] it was 23%; in series [6], 23%; in series [2] it was 75%. The IC50 is 3.55 µM in series [4] and greater than 50 µM in series [7].

As to `COc1cc(O)c(C(N)=O)c2oc(C(=O)NC3CCN(Cc4cccc(Cl)c4Cl)CC3)c(C)c12`, the inhibition in series [1] is 21%; in series [2] it was 18%.

With `Cc1c(C(=O)NC2CCN(Cc3cccc(C(F)(F)F)c3)CC2)oc2cc(O)ccc12`, the inhibition in series [1] is 28%; in series [2], 0%.

As for `COc1cc(O)c(C(N)=O)c2oc(C(=O)NC3CCCC3)c(C)c12`, the inhibition in series [1] amounted to 22%; in series [2], 6%.

Consider `COc1cc(O)c(C(N)=O)c2oc(C(=O)NC3CCN(C(=O)c4ccc(C(F)(F)F)cc4)CC3)c(C)c12`, for which the inhibition came out at 29% in [1] and 26% in series [2].

For the compound `COc1cc(O)c(C(N)=O)c2oc(C(=O)Nc3ccc(F)c(C(F)(F)F)c3)c(C)c12`, the inhibition in series [1] amounted to 35%; in [2], 18%.

Regarding `Nc1ncnc2[nH]nc(Nc3ccc(F)cc3)c12`, the 50% inhibitory concentration (IC50) in series [7] was 11.7 µM; in [8] it was 8.24 µM; in series [9], 10.2 µM.

`COc1cc(OC)c2c(C)c(C(=O)NC3CCN(Cc4cccc(C(F)(F)F)c4)CC3)oc2c1C(N)=O`: the inhibition in [1] came out at 29%; in series [2] it was 2%.

Take `COc1cc(O)c(C(N)=O)c2oc(C(=O)NC3CCN(Cc4ccc(Cl)cc4)CC3)c(C)c12`: the inhibition amounted to 45% in [1] and 29% in [2].

Take `COc1ccc2c(C)c(C(=O)NC3CCN(Cc4cccc(C(F)(F)F)c4)CC3)oc2c1`: the inhibition in series [1] was found to be 27%; in series [2], 0%.

As to `COc1cc(O)c(C(N)=O)c2oc(C(=O)NCC3CCN(Cc4ccc(F)cc4)CC3)c(C)c12`, the results for the inhibition in series [1] and in series [2] were 41% and 32%, respectively.

As for `COc1cc(O)c(C(N)=O)c2oc(C(=O)N3CCN(c4ccccc4)CC3)c(C)c12`, the values for the inhibition in [1] and in [2] were 15% and 8%, respectively.

In the case of `COc1cc(O)c(C(N)=O)c2oc(C(=O)NC3CCCCC3)c(C)c12`, the inhibition came out at 28% in series [1] and 20% in series [2].

With `COc1cc(O)c(C(N)=O)c2oc(C(=O)NCCN(C)C)c(C)c12`, the results for the inhibition in series [1] and in series [2] were 24% and 19%, respectively.

For the compound `COc1cc(O)c(C(N)=O)c2oc(C(=O)NC3CCN(Cc4ccc(Cl)cc4Cl)CC3)c(C)c12`, the inhibition in [1] and in series [2] was 0% each time.

Consider `COc1cc(O)c(C(N)=O)c2oc(C(=O)NCc3cccc(F)c3)c(C)c12`, for which the inhibition is 23% in series [1] and 11% in series [2].

For the compound `COc1cc(O)c(C(N)=O)c2oc(C(=O)NC3CCN(Cc4ccc(C)cc4)CC3)c(C)c12`, the figures for the inhibition in series [1] and in series [2] were 40% and 27%, respectively.

Take `COc1cc(O)c(C(N)=O)c2oc(C(=O)NCc3ccccc3)c(C)c12`: the inhibition in series [1] stood at 28%; in [2], 24%.

Consider `COc1cc(O)c(C(N)=O)c2oc(C(=O)N3CCN(c4cccc(C(F)(F)F)c4)CC3)c(C)c12`, for which the inhibition in series [1] amounted to 61%; in series [2] it was 28%.

For `COc1cc(O)c(C(N)=O)c2oc(C(=O)N3CCN(c4ccc(F)cc4)CC3)c(C)c12`, the inhibition in series [1] amounted to 10%; in [2], 5%.

With `COc1cc(O)c(C(N)=O)c2oc(C(=O)NC3CCN(Cc4c(Cl)cccc4Cl)CC3)c(C)c12`, the inhibition in series [1] is 27%; in [2], 1%.

In the case of `COc1cc(O)c(C(N)=O)c2oc(C(=O)NC3CCN(Cc4ccccc4F)CC3)c(C)c12`, the inhibition in series [1] was 31%; in [2], 29%.

For the compound `COc1cc(O)c(C(N)=O)c2oc(C(=O)NC3CCN(Cc4ccncc4)CC3)c(C)c12`, the values for the inhibition in [1] and in [2] were 32% and 15%, respectively.

Consider `COc1cc(O)c(C(N)=O)c2oc(C(=O)Nc3ccccc3)c(C)c12`, for which the inhibition in series [1] and in [2] was 0% each time.

Regarding `COc1cc(O)c(C(N)=O)c2oc(C(=O)NCC3CCN(Cc4ccc(Cl)c(Cl)c4)CC3)c(C)c12`, the values for the inhibition in series [1] and in series [2] were 38% and 21%, respectively.

Regarding `COc1cc(O)c(C(N)=O)c2occ(C)c12`, the inhibition in [3] turned out to be 34%; in series [1], 77%; in series [5] it was 39%; in series [6], 49%; in [2] it was 43%. Further, the concentration for half-maximal inhibition (IC50) in series [4] was found to be 0.749 µM; in [7], 32.4 µM; in series [8], 24.8 µM; in [9], 26.1 µM.
